DAGLB inhibitor: diacylglycerol lipase beta (human) inhibition; HEK293T DAGLB membrane lysate, EnzChek fluorogenic substrate; inhibition, % at 5.17 µM; 340,000 tested, 0.059% active; AID 504411; in the data active = inhibition above about 34%
CCR6 antag: antagonists of human CCR6 receptor; CHO-K1 CCR6 PathHunter beta-arrestin, luminescence, CCL20-stimulated; inhibition, % at 20 µM; 340,000 tested, 0.49% active; AID 493098;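 active = compounds whose inhibition of the agonist-driven luminescence signal at 20 µM reaches about 50%, limit read from the data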;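 note: cells stimulated with CCL20 at 14 nM final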
APJ antagonist: blocks the human apelin receptor APJ. CHO-K1 APJ beta-arrestin complementation, luminescence. inhibition, % at 20 µM. 330,000 tested, 0.32% active. AID 2521;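 active = inhibition above about 40% at 20 µM, limit read from the data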;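 note: cells challenged with 10 nM apelin-13 agonist together with compound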
CXCR6 block: inhibitors of human CXCR6 receptor; CHO-K1 PathHunter CXCR6 beta-arrestin, luminescence; inhibition, % at 20 µM; 360,000 tested, 0.36% active; in the data active = inhibition above about 34%, passing the limit was not always enough;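 note: antagonist mode with CXCL16 agonist at 10 nM final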
Target sequence (O00574 whole entry, looked up): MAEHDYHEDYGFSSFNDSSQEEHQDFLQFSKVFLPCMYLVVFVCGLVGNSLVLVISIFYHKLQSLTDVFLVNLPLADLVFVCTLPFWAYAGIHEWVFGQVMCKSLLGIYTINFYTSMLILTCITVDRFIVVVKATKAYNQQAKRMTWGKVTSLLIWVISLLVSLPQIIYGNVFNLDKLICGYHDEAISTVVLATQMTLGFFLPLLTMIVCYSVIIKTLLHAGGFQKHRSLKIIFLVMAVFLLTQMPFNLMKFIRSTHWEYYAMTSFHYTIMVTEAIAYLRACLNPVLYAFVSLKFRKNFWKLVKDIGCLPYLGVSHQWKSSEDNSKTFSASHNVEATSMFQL
APJ agonist: agonists of human APJ apelin receptor; P35414; CHO-K1 APJ PathHunter beta-arrestin, luminescence; 0% DMSO wells, 100% apelin; activation, % at 20 µM; 330,000 tested, 0.11% active;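 active = activation more than six SD over the plate average, tested at 20 µM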
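Assay system: engineered CHO-K1 APJ arrestin reporter cells; Amount: 1000 CHO-K1 reporter cells seeded per well; Dosing: one dose, 20 µM compound, 1% DMSO; Times: compound stimulation 90 min at 25 °C, detection 60 min; Measured by: luminescent beta-gal fragment complementation, chemiluminescent substrate; Read-out: APJ–arrestin association signal; Controls: DMSO vs Apelin-13 10 nM.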
iPSC survival up: increases survival of single human iPS cells. 360,000 tested, 0.044% active. hiPSC single-cell survival, ATPlite luminescence; 100% = ROCK inhibitor wells, 0% = DMSO. survival enhancement, % at 20 µM; in the data active = survival enhancement above about 18%;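 note: cells exposed to compounds for 16 hours before the ATP read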
Hits are given with their value; i = inactive; nt = no result given. Only some compounds are listed: those with a hit (about 0.86% of all), similar ones and a draw of the others.

SMILES | DAGLB inhibitor | CCR6 antag | APJ antagonist | CXCR6 block | APJ agonist | iPSC survival up
COc1ccc(N2CC(C(=O)N/N=C/c3cc([N+](=O)[O-])ccc3O)CC2=O)cc1 (stereo not drawn) | i | 55.8 | i | i | i | i
COCCCNC(=O)c1ccc2c(=O)n(Cc3ccc(Cl)cc3)c(=S)[nH]c2c1 | i | i | i | i | i | i
Cc1nn(CC(=O)N2CCc3ccccc3C2)c(C)c1Cl | i | i | i | i | i | i
Cc1[nH][nH]c(=O)c1C(c1c(C)[nH][nH]c1=O)c1cn(Cc2ccc(F)cc2)c2ccccc12 | i | 79.3 | nt | 61.5 | nt | i
O=[N+]([O-])c1ccc(NN=Cc2ccc(O)cc2O)nc1 | i | 63.0 | nt | i | nt | i
CCOc1ccccc1N1C(=O)c2ccc(S(=O)(=O)c3ccc(C(=O)O)cc3)cc2C1=O | i | i | i | i | i | i
O=C(CNC(=O)c1ccccc1)OC(C(=O)Nc1cc(C(F)(F)F)ccc1Cl)c1ccccc1 (stereo not drawn) | i | i | i | i | i | 18.6
CS(=O)(=O)c1sc(C#N)c2c1C(=O)CC(c1ccccc1)C2 (stereo not drawn) | i | 92.2 | 84.5 | 90.7 | i | i
CC(CCc1ccccc1)NC(=O)COC(=O)c1cccs1 (stereo not drawn) | i | i | i | i | i | i
CC(=O)Nc1ccc(S(=O)(=O)NC2CC(=O)N(c3ccc(C)c(C)c3)C2)cc1 (stereo not drawn) | i | i | i | i | i | i
Cc1ccc2c(c1)C(=O)C(=O)N2CCOc1ccccc1 | i | 51.3 | i | i | i | i
COc1cc(/C=C2/SC(=NCc3ccccc3)N(Cc3ccccc3)C2=O)ccc1O | i | i | i | i | i | i
Cc1cnc(C(=O)OC(C(=O)Nc2cc(C(F)(F)F)ccc2Cl)c2ccccc2)cn1 (stereo not drawn) | i | i | i | i | i | i
COC(=O)C1(Cc2cc(-c3ccc(Cl)cc3)no2)CCN(C(=O)OC(C)(C)C)CC1 | i | i | i | i | i | i
CCC(=O)NC1=C(Cl)C(=O)C(NC(=O)CC)=C(Cl)C1=O | i | nt | i | 83.7 | i | i
C/C(=N\O)C(C)(C)Nc1cccc(Br)c1 | i | i | i | i | i | i
O=C(Nc1ccccc1O)c1ccc(NS(=O)(=O)c2cccc3cccnc23)cc1 | i | i | i | i | i | i
CC1=CCC2C(=O)N(c3ccc(Br)cc3C)C(=O)C2C1 (stereo not drawn) | i | i | i | i | i | i
Cc1[nH][nH]c(=O)c1C(c1c(C)[nH][nH]c1=O)c1cn(Cc2ccc(Cl)c(Cl)c2)c2ccccc12 | i | 77.3 | nt | 53.5 | nt | i
CN(C)c1ccc(Cc2cc3c(O)ccc(O)c3cc(Cc3ccc(N(C)C)cc3)c2=O)cc1 | i | nt | nt | 34.3 | nt | i
Cc1ccc(-n2sc3ccccc3c2=O)cc1 | i | 51.5 | i | i | i | i
Cc1cc2ccccn2c1C(=O)c1nc(N2CCOCC2)ncc1Cl | i | i | i | i | i | i
O=C(O)COc1ccc(S(=O)(=O)N2CCCC2)cc1 | i | i | i | i | i | i
CN(C)c1ccc(/C=N/N=C2/NC(=O)/C(=C/c3ccc([N+](=O)[O-])cc3)S2)cc1 | i | 52.6 | i | i | i | i
COc1ccc(CCNC(=O)COC(=O)c2cccs2)cc1 | i | i | i | i | i | i
SMILES | DAGLB inhibitor | CCR6 antag | APJ antagonist | CXCR6 block | APJ agonist | iPSC survival up
C=C(CC[C@@H](O)C(C)(C)O)[C@H]1CC[C@]2(C)[C@@H]1CCC1[C@@]3(C)CC[C@H](O)C(C)(C)C3CC[C@]12C (stereo partly drawn) | i | 69.2 | i | i | i | i
O=C(Oc1c(Cl)cc(Cl)c2cccnc12)c1cccs1 | i | i | i | i | i | i
CC(=O)N1CCn2c3c(c(=O)c4cc(C)ccc42)CCC31 (stereo not drawn) | i | i | 40.4 | i | i | i
CCC1(c2ccc(Cl)cc2)NC(=O)N(CC(=O)NC2CCCC(C)C2C)C1=O (stereo not drawn) | i | i | i | i | i | i
Cc1ccc(-n2nc3c(c2NC(=O)C(C)(C)C)CS(=O)(=O)C3)cc1 | i | i | i | i | i | i
COc1ccc(C(=O)N/C(N)=N/c2nc3ccccc3o2)cc1 | i | i | i | i | i | i
Cc1ccc2cc3c(N)c(C(=O)N4CC(=O)Nc5ccccc54)sc3nc2c1 | nt | nt | 97.6 | nt | i | nt
COc1ccc(N2C(=O)C(Cl)=C(Oc3cccc(OC)c3)C2=O)cc1 | i | 97.3 | i | i | i | i
Cc1ccc(C(=O)CCC(=O)Nc2ccccc2C)cc1C | i | i | i | i | i | i
O=C1[C@@H]2Cc3c([nH]c4ccccc34)C(c3cccc([N+](=O)[O-])c3)N2C(=O)CN1CCCO (stereo partly drawn) | i | 50.7 | i | i | i | i
O=[N+]([O-])c1ccc(/C=N/N=C/c2ccc([N+](=O)[O-])o2)o1 | i | 61.2 | nt | i | nt | i
O=C1NCCN1c1ncc([N+](=O)[O-])s1 | i | i | i | i | i | i
O=C(NC1CCCCC1)N(Cc1nc2ccccc2c(=O)[nH]1)C1CCCCC1 | i | i | i | i | i | 27.9
Cc1cccc2nc(CSc3nc4ccc([N+](=O)[O-])cc4[nH]3)c(Br)n12 | i | 51.5 | i | i | i | i
O=[N+]([O-])c1ccc(O)c(/C=N/Nc2nc3ccccc3[nH]2)c1 | i | i | i | i | i | i
CC1(C)Cc2c(C#N)c(SCC(=O)c3ccccc3)nc(N3CCOCC3)c2CS1 | i | i | i | i | i | 20.1
CCCCCCCCCCCCC/C=C/[C@@H](O)[C@@H](N)CO | i | 66.7 | i | i | i | i
O=[N+]([O-])c1ccc(O)c(/C=N/Nc2ccccn2)c1 | i | 61.0 | nt | i | nt | i
Cc1ccc(C)c(N=Nc2nc3ccccc3n2C)c1 | i | i | i | 27.7 | i | i
Cc1cccc2cc(C#N)c(N3CCN(C)CC3)nc12 | i | i | i | i | i | i
CCOC(CN=c1nc(N(C)C)ss1)OCC | i | 91.7 | nt | 60.2 | nt | i
COCCNC(=O)C1(C)CCCN(C(=O)c2ccc(C)c(F)c2)C1 (stereo not drawn) | nt | nt | nt | i | nt | i
Nc1c(Cl)cc2c(c1Oc1ccccc1)C(=O)c1ccccc1C2=O | i | i | i | 37.8 | i | i
Cc1oc2c(c(=O)c1C)C(=O)CC(c1ccccc1)C2 (stereo not drawn) | i | i | i | i | i | i
COc1ccc(-c2nc3ccccn3c2NCc2ccc3c(c2)OCO3)cc1 | i | i | i | i | i | i
Cc1cc(C)c2nc(N3CCN(C)CC3)c(C#N)cc2c1 | i | i | i | i | i | 21.2
Cc1ccc(C(=O)c2c(C)oc3c2C(=O)C(=O)c2ccccc2-3)cc1 | i | 71.6 | i | i | 13.6 | i
CCOC(=O)C1CCN(S(=O)(=O)c2ccc3oc(=O)ccc3c2)CC1 | i | i | i | i | i | i
COC(=O)c1ccc2c(=O)n(CC3CCCO3)c(SCC(=O)Nc3ccc(OC)cc3OC)nc2c1 (stereo not drawn) | i | i | i | i | i | i

Bioassay records (PubChem BioAssay)
